Legend:
HT-29 = assay: Antiproliferative activity against human HT-29 cells after 48 hrs by SRB assay; type: functional, cell-based; conditions: HT-29, 48 h
How it was run: (§1)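 SRB assay run as in the NCI screen with slight modifications. Seeding: HT-29 5.0 x 10^3, M21 3.5 x 10^3, MCF7 7.5 x 10^3 cells; cells preincubated 24 h. Drug in DMSO added at 0.75 to 1.0 x 10^5 nM for 48 h. TCA fixation, sulforhodamine B staining, absorbance 530-565 nm. At least two experiments in triplicate; runs accepted only when relative SD < 10%.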

M21 = assay: Antiproliferative activity against human M21 cells after 48 hrs by SRB assay; type: functional, cell-based; conditions: M21, 48 h; how it was run: as §1
MCF7 = assay: Antiproliferative activity against human MCF7 cells after 48 hrs by SRB assay; type: functional, cell-based; conditions: MCF7, 48 h; how it was run: as §1
[1] = Selectivity ratio of IC50 for human HT-29 cells to IC50 for human MCF7 cells; type: functional
How it was run: (§2)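 Ratio is IC50 in reference line over IC50 in sensitive line. […] Cells in DMEM with 5% calf serum at 37 °C. At least two experiments, triplicate cultures; assay accepted when relative SD < 10%.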

[2] = Selectivity ratio of IC50 for human M21 cells to IC50 for human MCF7 cells; type: functional; how it was run: as §2

SMILES	IC50 (HT-29) [µM]	IC50 (M21) [µM]	IC50 (MCF7) [nM]	Ratio IC50 [1]	Ratio IC50 [2]
CCN1CCN(c2ccc(S(=O)(=O)Oc3ccccc3OC)cc2)C1=O	> 100	> 100	> 100000	–	–
CCCN1CCN(c2ccc(S(=O)(=O)Oc3cccc(Cl)c3)cc2)C1=O	13	8.6	380	34	23
CN1CCN(c2ccc(S(=O)(=O)Oc3ccc(Cl)cc3)cc2)C1=O	12	43	> 100000	–	–
CCN1CCN(c2ccc(S(=O)(=O)Oc3cccc(I)c3)cc2)C1=O	3.1	2.2	1900	1.7	1.2
COc1ccc(OS(=O)(=O)c2ccc(N3CCN(C)C3=O)cc2)cc1	> 100	> 100	95000	>1.1	>1.1
CCCCN1CCN(c2ccc(S(=O)(=O)Oc3cccc(OC)c3)cc2)C1=O	13	30	490	27	61
CCN1CCN(c2ccc(S(=O)(=O)Oc3cccc(Br)c3)cc2)C1=O	3.8	3.4	2500	1.5	1.4
CCCN1CCN(c2ccc(S(=O)(=O)Oc3cccc(C)c3)cc2)C1=O	65	28	86000	0.8	0.3
Cc1ccc(OS(=O)(=O)c2ccc(N3CCN(C)C3=O)cc2)c(C)c1	3	1.8	2500	1.2	0.7
CCCN1CCN(c2ccc(S(=O)(=O)Oc3cc(OC)cc(OC)c3)cc2)C1=O	16	33	270	59	120
CN1CCN(c2ccc(S(=O)(=O)Oc3c(Cl)cc(Cl)cc3Cl)cc2)C1=O	2.5	1.7	2900	0.9	0.6
Cc1ccc(OS(=O)(=O)c2ccc(N3CCN(C)C3=O)cc2)cc1	> 100	> 100	> 100000	–	–
CCCCN1CCN(c2ccc(S(=O)(=O)Oc3cccc(Cl)c3)cc2)C1=O	21	90	110	190	820
CN1CCN(c2ccc(S(=O)(=O)Oc3cccc([N+](=O)[O-])c3)cc2)C1=O	26	23	> 100000	–	–
CCCN1CCN(c2ccc(S(=O)(=O)Oc3ccc(OC)cc3)cc2)C1=O	16	23	20000	0.8	1.2
COc1cc(OS(=O)(=O)c2ccc(N3CCN(C)C3=O)cc2)cc(OC)c1OC	0.062	0.054	120	0.5	0.5
CCN1CCN(c2ccc(S(=O)(=O)Oc3ccc(OC)cc3)cc2)C1=O	60	26	> 100000	–	–
CCCCN1CCN(c2ccc(S(=O)(=O)Oc3cccc(Br)c3)cc2)C1=O	16	35	85	190	410
CCCN1CCN(c2ccc(S(=O)(=O)Oc3ccccc3C)cc2)C1=O	> 100	> 100	> 100000	–	–
CCN1CCN(c2ccc(S(=O)(=O)Oc3cc(OC)cc(OC)c3)cc2)C1=O	4.3	4.2	3500	1.2	1.2

SMILES	IC50 (HT-29) [µM]	IC50 (M21) [µM]	IC50 (MCF7) [nM]	Ratio IC50 [1]	Ratio IC50 [2]
CN1CCN(c2ccc(S(=O)(=O)Oc3cccc(Cl)c3)cc2)C1=O	2.1	1.6	2200	0.9	0.7
CCCCN1CCN(c2ccc(S(=O)(=O)Oc3ccccc3)cc2)C1=O	> 100	> 100	8800	>11	>11
CN1CCN(c2ccc(S(=O)(=O)Oc3ccc(F)cc3)cc2)C1=O	> 100	> 100	> 100000	–	–
CCCCN1CCN(c2ccc(S(=O)(=O)Oc3cccc(I)c3)cc2)C1=O	9.6	23	58	170	400
CCCN1CCN(c2ccc(S(=O)(=O)Oc3ccc(C)cc3C)cc2)C1=O	26	9.7	1500	17	6.5
CCCCN1CCN(c2ccc(S(=O)(=O)Oc3cc(Br)cc(Br)c3)cc2)C1=O	43	> 100	58	740	>1700
CCN1CCN(c2ccc(S(=O)(=O)Oc3ccc(OC)c(OC)c3)cc2)C1=O	37	35	39100	1	0.9
COc1cc(OC)cc(OS(=O)(=O)c2ccc(N3CCN(C)C3=O)cc2)c1	0.19	0.082	230	0.9	0.4
COc1cccc(OS(=O)(=O)c2ccc(N3CCN(C)C3=O)cc2)c1	2.5	1.6	3000	0.8	0.6
CCCCN1CCN(c2ccc(S(=O)(=O)Oc3cccc(F)c3)cc2)C1=O	76	> 100	310	250	>320
CCCCN1CCN(c2ccc(S(=O)(=O)Oc3cc(F)cc(F)c3)cc2)C1=O	> 100	> 100	400	>250	>250
CCCCN1CCN(c2ccc(S(=O)(=O)Oc3ccc(OC)cc3)cc2)C1=O	35	> 100	2500	14	>39
CN1CCN(c2ccc(S(=O)(=O)Oc3cc(Cl)c(Cl)cc3Cl)cc2)C1=O	0.6	0.42	630	1	0.7
CCCN1CCN(c2ccc(S(=O)(=O)Oc3ccccc3CC)cc2)C1=O	> 100	> 50	2300	>43	>22
CCCN1CCN(c2ccc(S(=O)(=O)Oc3c(Cl)cc(Cl)cc3Cl)cc2)C1=O	56	56	> 100000	–	–
Cc1cccc(OS(=O)(=O)c2ccc(N3CCN(C)C3=O)cc2)c1	4.3	2.3	5100	0.9	0.5
CCCN1CCN(c2ccc(S(=O)(=O)Oc3cccc([N+](=O)[O-])c3)cc2)C1=O	> 100	38	19000	>5.3	2
CCN1CCN(c2ccc(S(=O)(=O)Oc3cccc(F)c3)cc2)C1=O	> 100	11	> 100000	–	–
CN1CCN(c2ccc(S(=O)(=O)Oc3cccc(F)c3)cc2)C1=O	> 100	5.8	> 100000	–	–
